Results: ChEMBL document CHEMBL3351454, “Design, synthesis, antimicrobial evaluation and molecular docking studies of some new thiophene, pyrazole and pyridone derivatives bearing sulfisoxazole moiety” (2014)
In brackets after ≈: the same amount, converted by molar mass.

How the values were obtained:
Type in all cases: functional
[1] = test system: Aspergillus fumigatus; assay: Antifungal activity against Aspergillus fumigatus RCMB 02568 assessed as absence of turbidity after 48 hrs; conditions: RCMB 02568, 48 h
In short: (§1)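 Broth microdilution in Sabouraud liquid medium. DMF stocks at 1000 µg/mL were diluted in broth to give twofold serial dilutions over 500–0.007 µg/mL. Fungal inoculum was about 10^4 CFU/mL in 96-well plates, sealed and incubated at 25 °C for 48 h in a humid chamber. MIC was taken as the lowest concentration with no visible turbidity. DMF and uninoculated-medium controls were included.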

[2] = test system: Streptococcus pneumoniae; assay: Antimicrobial activity against Streptococcus pneumoniae RCMB 010010 assessed as absence of turbidity after 24 hrs; conditions: RCMB 010010, 24 h
In short: as §1, with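 “Müller–Hinton broth.” for “Sabouraud liquid medium.”, “Bacterial” for “Fungal”, “10^6” for “10^4”, “37” for “25”, “24” for “48”, “included. Only compounds giving zones >10 mm were tested.” for “included.”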

[3] = test system: Streptococcus pneumoniae; assay: Antimicrobial activity against Streptococcus pneumoniae RCMB 010010 assessed as inhibition zone at 5 mg/ml after 24 hrs; conditions: RCMB 010010, 24 h, read-out: IZ
In short: (§2)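 Agar diffusion on nutrient agar seeded with 10^6 CFU/mL bacteria. Filter-paper disks were loaded with 100 µL of a 5 mg/mL compound solution in DMF, with a DMF-only control. Incubation was 37 °C for 24 h. Inhibition zone in mm (mean ± SD, triplicate plates) was measured beyond the 6 mm diameter.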

[4] = test system: Geotrichum candidum; assay: Antifungal activity against Geotrichum candidum RCMB 05097 assessed as inhibition zone at 5 mg/ml after 48 hrs; conditions: RCMB 05097, 48 h, read-out: IZ
In short: (§3)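 Disk diffusion on nutrient agar seeded with 10^4 CFU/mL fungus. Sterile filter-paper disks carried 100 µL of a 5 mg/mL DMF solution, and DMF alone served as control. Plates were incubated at 25 °C for 48 h. Mean inhibition zone in mm ± SD was read beyond the 6 mm diameter, in triplicate.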

[5] = test system: Bacillus subtilis; assay: Antimicrobial activity against Bacillis subtilis RCMB 010067 assessed as inhibition zone at 5 mg/ml after 24 hrs; conditions: RCMB 010067, 24 h, read-out: IZ; in short: as §2
[6] = test system: Syncephalastrum racemosum; assay: Antifungal activity against Syncephalastrum racemosum RCMB 05922 assessed as absence of turbidity after 48 hrs; conditions: RCMB 05922, 48 h
[7] = test system: Klebsiella pneumoniae; assay: Antimicrobial activity against Klebsiella pneumoniae RCMB 010093 assessed as absence of turbidity after 24 hrs; conditions: RCMB 010093, 24 h
In short: as §1, with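 “Müller–Hinton broth.” for “Sabouraud liquid medium.”, “Bacterial” for “Fungal”, “10^6” for “10^4”, “37” for “25”, “24” for “48”, “included. Only compounds giving zones >10 mm were tested.” for “included.”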

[8] = test system: Escherichia coli; assay: Antimicrobial activity against Escherichia coli RCMB 010052 assessed as absence of turbidity after 24 hrs; conditions: RCMB 010052, 24 h
In short: as §1, with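 “Müller–Hinton broth.” for “Sabouraud liquid medium.”, “Bacterial” for “Fungal”, “10^6” for “10^4”, “37” for “25”, “24” for “48”, “included. Only compounds giving zones >10 mm were tested.” for “included.”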

[9] = test system: Staphylococcus epidermidis; assay: Antimicrobial activity against Staphylococcus epidermidis RCMB 010024 assessed as absence of turbidity after 24 hrs; conditions: RCMB 010024, 24 h
In short: as §1, with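 “Müller–Hinton broth.” for “Sabouraud liquid medium.”, “Bacterial” for “Fungal”, “10^6” for “10^4”, “37” for “25”, “24” for “48”, “included. Only compounds giving zones >10 mm were tested.” for “included.”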

[10] = test system: Bacillus subtilis; assay: Antimicrobial activity against Bacillis subtilis RCMB 010067 assessed as absence of turbidity after 24 hrs; conditions: RCMB 010067, 24 h
In short: as §1, with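 “Müller–Hinton broth.” for “Sabouraud liquid medium.”, “Bacterial” for “Fungal”, “10^6” for “10^4”, “37” for “25”, “24” for “48”, “included. Only compounds giving zones >10 mm were tested.” for “included.”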

[11] = test system: Staphylococcus epidermidis; assay: Antimicrobial activity against Staphylococcus epidermidis RCMB 010024 assessed as inhibition zone at 5 mg/ml after 24 hrs; conditions: RCMB 010024, 24 h, read-out: IZ; in short: as §2
[12] = test system: Proteus vulgaris; assay: Antimicrobial activity against Proteus vulgaris RCMB 010085 assessed as inhibition zone at 5 mg/ml after 24 hrs; conditions: RCMB 010085, 24 h, read-out: IZ; in short: as §2
[13] = test system: Proteus vulgaris; assay: Antimicrobial activity against Proteus vulgaris RCMB 010085 assessed as absence of turbidity after 24 hrs; conditions: RCMB 010085, 24 h
In short: as §1, with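 “Müller–Hinton broth.” for “Sabouraud liquid medium.”, “Bacterial” for “Fungal”, “10^6” for “10^4”, “37” for “25”, “24” for “48”, “included. Only compounds giving zones >10 mm were tested.” for “included.”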

[14] = test system: Aspergillus fumigatus; assay: Antifungal activity against Aspergillus fumigatus RCMB 02568 assessed as inhibition zone at 5 mg/ml after 48 hrs; conditions: RCMB 02568, 48 h, read-out: IZ; in short: as §3
[15] = test system: Escherichia coli; assay: Antimicrobial activity against Escherichia coli RCMB 010052 assessed as inhibition zone at 5 mg/ml after 24 hrs; conditions: RCMB 010052, 24 h, read-out: IZ; in short: as §2
[16] = test system: Geotrichum candidum; assay: Antifungal activity against Geotrichum candidum RCMB 05097 assessed as absence of turbidity after 48 hrs; conditions: RCMB 05097, 48 h; in short: as §1
[17] = test system: Syncephalastrum racemosum; assay: Antifungal activity against Syncephalastrum racemosum RCMB 05922 assessed as inhibition zone at 5 mg/ml after 48 hrs; conditions: RCMB 05922, 48 h, read-out: IZ
[18] = test system: Klebsiella pneumoniae; assay: Antimicrobial activity against Klebsiella pneumoniae RCMB 010093 assessed as inhibition zone at 5 mg/ml after 24 hrs; conditions: RCMB 010093, 24 h, read-out: IZ; in short: as §2

| SMILES | MIC [1] [µg/mL] | MIC [2] [µg/mL] | MIC [6] [µg/mL] | MIC [7] [µg/mL] | MIC [8] [µg/mL] | MIC [9] [µg/mL] | MIC [10] [µg/mL] | MIC [13] [µg/mL] | MIC [16] [µg/mL] | zone of inhibition at 5000 µg/mL [3] [mm] | zone of inhibition at 5000 µg/mL [4] [mm] | zone of inhibition at 5000 µg/mL [5] [mm] | zone of inhibition at 5000 µg/mL [11] [mm] | zone of inhibition at 5000 µg/mL [12] [mm] | zone of inhibition at 5000 µg/mL [14] [mm] | zone of inhibition at 5000 µg/mL [15] [mm] | zone of inhibition at 5000 µg/mL [17] [mm] | zone of inhibition at 5000 µg/mL [18] [mm] |
| --- | --- | --- | --- | --- | --- | --- | --- | --- | --- | --- | --- | --- | --- | --- | --- | --- | --- | --- |
| CC(=O)OC[C@H]1O[C@@H](Sc2c(C#N)c(-c3ccc(Cl)cc3)c(C#N)c(=O)n2-c2ccc(S(=O)(=O)Nc3onc(C)c3C)cc2)[C@H](OC(C)=O)[C@@H](OC(C)=O)[C@@H]1OC(C)=O | 0.49 (≈ 0.564 µM) | 0.06 (≈ 0.0691 µM) | 3.9 (≈ 4.49 µM) | 0.03 (≈ 0.0346 µM) | 0.24 (≈ 0.276 µM) | 0.12 (≈ 0.138 µM) | 0.007 (≈ 0.00806 µM) | 0.98 (≈ 1.13 µM) | 0.03 (≈ 0.0346 µM) | 25.1 | 25.8 | 29.8 | 24.2 | 21.2 | 22.3 | 23.2 | 20.3 | 25.8 |
| Cc1cc(C)n(-c2ccc(S(=O)(=O)Nc3onc(C)c3C)cc2)c(=O)c1C#N | 0.24 (≈ 0.602 µM) | 0.12 (≈ 0.301 µM) | 1.95 (≈ 4.89 µM) | 0.98 (≈ 2.46 µM) | 0.98 (≈ 2.46 µM) | 0.98 (≈ 2.46 µM) | 0.06 (≈ 0.151 µM) | 1.85 (≈ 4.64 µM) | 0.24 (≈ 0.602 µM) | 23.8 | 23.1 | 25.3 | 21.4 | 19.5 | 22.9 | 20.9 | 20.3 | 21.4 |
| CC1(C)S[C@@H]2[C@H](NC(=O)[C@H](N)c3ccccc3)C(=O)N2[C@H]1C(=O)O [AMPICILLIN] | – | 0.12 (≈ 0.343 µM) | – | – | – | 0.06 (≈ 0.172 µM) | 0.24 (≈ 0.687 µM) | – | – | 23.8 | – | 32.4 | 25.4 | – | – | – | – | – |
| Cc1noc(NS(=O)(=O)c2ccc(N)cc2)c1C [SULFISOXAZOLE] | 62.5 (≈ 234 µM) | 1.95 (≈ 7.29 µM) | 125 (≈ 468 µM) | 7.81 (≈ 29.2 µM) | 62.5 (≈ 234 µM) | 7.81 (≈ 29.2 µM) | 0.98 (≈ 3.67 µM) | – | 15.6 (≈ 58.5 µM) | 19.6 | 16.8 | 20.8 | 17.5 | – | 15.1 | 15.2 | 13.2 | 18.2 |

The next lines start with results.

| MIC [1] [µg/mL] | MIC [2] [µg/mL] | MIC [6] [µg/mL] | MIC [7] [µg/mL] | MIC [8] [µg/mL] | MIC [9] [µg/mL] | MIC [10] [µg/mL] | MIC [13] [µg/mL] | MIC [16] [µg/mL] | SMILES | zone of inhibition at 5000 µg/mL [3] [mm] | zone of inhibition at 5000 µg/mL [4] [mm] | zone of inhibition at 5000 µg/mL [5] [mm] | zone of inhibition at 5000 µg/mL [11] [mm] | zone of inhibition at 5000 µg/mL [12] [mm] | zone of inhibition at 5000 µg/mL [14] [mm] | zone of inhibition at 5000 µg/mL [15] [mm] | zone of inhibition at 5000 µg/mL [17] [mm] | zone of inhibition at 5000 µg/mL [18] [mm] |
| --- | --- | --- | --- | --- | --- | --- | --- | --- | --- | --- | --- | --- | --- | --- | --- | --- | --- | --- |
| 125 (≈ 303 µM) | 15.6 (≈ 37.9 µM) | 500 (≈ 1210 µM) | 0.12 (≈ 0.291 µM) | 0.12 (≈ 0.291 µM) | 31.2 (≈ 75.8 µM) | 15.6 (≈ 37.9 µM) | – | 62.5 (≈ 152 µM) | Cc1noc(NS(=O)(=O)c2ccc(NC(=O)/C(C#N)=C/c3ccco3)cc2)c1C | 16.9 | 14.6 | 17.4 | 16.2 | – | 13.9 | 14.9 | 12.1 | 15 |
| 0.06 (≈ 0.103 µM) | 0.98 (≈ 1.68 µM) | 0.007 (≈ 0.012 µM) | 0.98 (≈ 1.68 µM) | 0.007 (≈ 0.012 µM) | 0.98 (≈ 1.68 µM) | 0.24 (≈ 0.411 µM) | 15.6 (≈ 26.7 µM) | 0.12 (≈ 0.206 µM) | CC(=O)c1sc(NC23CC4CC(CC(C4)C2)C3)c(C(=O)Nc2ccc(S(=O)(=O)Nc3onc(C)c3C)cc2)c1N | 21.6 | 24.6 | 22.9 | 20.9 | 17.4 | 25.3 | 29.9 | 26.9 | 20.3 |
